Data as given in publication PMC6900553 (Acta Pharmaceutica Sinica. B, 2019).

What was measured:
[1] = Caco-2 cell permeability assay; settings: human
[2] = test system: A431 human tumor xenografts; test: A431 human tumor xenograft study in nude mice; type: in vivo; settings: A431 xenograft tumor tissue protein, Western blot
Procedure, shortened: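 Athymic BALB/c nude mice, 4–6 weeks old, were implanted s.c. at one site with 1.5 × 10^7 A431 cells under anaesthesia. At 100–200 mm3, mice were randomised into four groups. Saline vehicle (0.1 mL/10 g) or test compound at 10 or 40 mg/kg was given i.g. daily for 27 days. Caliper tumour size and body weight were recorded every 2 days. Excised tumours were weighed, RIPA-extracted and Western blotted; mean ± SD, n = 3.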

[3] = Metabolic stability in rat liver microsomes; type: in vitro ADME; settings: pH 7.4
Procedure, shortened: (§1)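 Liver microsomes were incubated in PBS pH 7.4 at 37 °C with test compound at 1 μmol/L final (1.5 μmol/L in the microsome pre-mix, 0.75 mg/mL microsomes). The reaction was started with NADPH (6 mmol/L stock). Samples at 0, 5, 15, 30 and 45 min were quenched with acetonitrile containing internal standard, vortexed, centrifuged and analysed by LC–MS/MS. Results were expressed as % parent remaining, giving t1/2.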

[4] = Metabolic stability in mouse liver microsomes; type: in vitro ADME; settings: pH 7.4
Procedure, shortened: as §1

[5] = Metabolic stability in dog liver microsomes; type: in vitro ADME; settings: pH 7.4
Procedure, shortened: as §1

[6] = Metabolic stability in monkey liver microsomes; type: in vitro ADME; settings: pH 7.4
Procedure, shortened: as §1

[7] = Pharmacokinetic study in rats; type: in vivo; settings: Sprague-Dawley, rat, plasma; for AUC: mean ± SD, n = 3

SMILES | Papp A→B at 90 min, 10 μmol/L [1] | Papp B→A at 90 min, 10 μmol/L [1] | efflux ratio at 90 min, 10 μmol/L [1] | p-EGFR and p-AKT in tumor extracts [2] | half-life at 1 μmol/L [3] | half-life at 1 μmol/L [4] | half-life at 1 μmol/L [5] | half-life at 1 μmol/L [6] | MRT inf ([7]; iv, 10 mg/kg) | AUC ([7]; iv, 10 mg/kg, AUCINF_plasma, i.v. 10 mg/kg) | AUC ([7]; iv, 10 mg/kg, AUClast_plasma, i.v. 10 mg/kg) | bioavailability ([7]; oral, 40 mg/kg) | Cmax ([7]; po, 40 mg/kg) | Tmax ([7]; po, 40 mg/kg) | half-life ([7]; po, 40 mg/kg) | AUC ([7]; po, 40 mg/kg, AUCINF_plasma, p.o. 40 mg/kg) | AUC ([7]; po, 40 mg/kg, AUClast_plasma, p.o. 40 mg/kg)
COCCc1ccc(OCC(O)CNC(C)C)cc1 (stereo not shown) [Metoprolol] | 40.04 ± 0.05 ×10⁻⁶ cm/s | 30.92 ± 0.03 ×10⁻⁶ cm/s | 0.77 | – | – | – | – | – | – | – | – | – | – | – | – | – | –
COc1cc2ncnc(Nc3ccc(F)c(Cl)c3)c2cc1OCCCN1CCOCC1 [Gefitinib] | 8.37 ± 0.01 ×10⁻⁶ cm/s | 15.52 ± 0.02 ×10⁻⁶ cm/s | – | clearly inhibited | 21.2 min | 8.38 min | 34.5 min | 4.66 min | 272 ± 11.4 min | 7800 ± 1460 ng·h/mL | 7720 ± 1430 ng·h/mL | 66.5 ± 22.8% | 1480 ± 395 ng/mL | 260 ± 173 min | 231 ± 21 min | 20800 ng·h/mL | 20500 ng·h/mL
CC[C@H]1OC(=O)[C@H](C)[C@@H](O[C@H]2C[C@@](C)(OC)[C@@H](O)[C@H](C)O2)[C@H](C)[C@@H](O[C@@H]2O[C@H](C)C[C@H](N(C)C)[C@H]2O)[C@](C)(O)C[C@@H](C)C(=O)[C@H](C)[C@@H](O)[C@]1(C)O [Erythromycin] | 0.09 ± 0.03 ×10⁻⁶ cm/s | 22.18 ± 0.02 ×10⁻⁶ cm/s | 240 | – | – | – | – | – | – | – | – | – | – | – | – | – | –
